Results published in ChEMBL document CHEMBL2040849, “Synthesis and antimicrobial evaluation of 3-methanone-6-substituted-benzofuran derivatives” (2012).
Values after ≈ are worked out from the molar mass of the structure shown.

tested on: Escherichia coli; test: Antibacterial activity against Escherichia coli ATCC 11303 after 24 hrs by microtiter broth dilution method; format: functional; settings: ATCC 11303, 24 h
Method in brief: (§1)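 Compounds dissolved in DMSO and serially diluted by microtiter broth dilution following NCCLS guidance. Plates incubated at 37 °C for 24 h. MIC80 (ug/mL) taken as the lowest concentration inhibiting visible growth. Ceftazidime, cefotaxime, cefradine and sodium penicillin served as reference drugs.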

Structure (SMILES) | MIC80 [µg/mL]
Cc1ccc(-c2oc3cc(OCCc4nc(-c5ccccc5)oc4C)ccc3c2C(=O)c2ccco2)o1 | > 200
Cc1ccc(-c2oc3cc(OCCc4nc(-c5ccccc5)oc4C)ccc3c2C(=O)c2ccc(C(F)(F)F)cc2)o1 | > 200
COc1cc(C(=O)c2c(-c3ccc(C)o3)oc3cc(OCCc4nc(-c5ccccc5)oc4C)ccc23)cc(OC)c1OC | > 200
CC(=O)c1c(-c2ccc(C)o2)oc2cc(O)ccc12 | 12.5 (≈ 48.8 µM)
COc1ccc(-c2oc3cc(OCCc4nc(-c5ccccc5)oc4C)ccc3c2C(=O)/C=C/c2cc(OC)c(OC)c(OC)c2)cc1 | > 200
COc1cc(/N=C/c2c(-c3ccccc3)oc3cc(OCCc4nc(-c5ccccc5)oc4C)ccc23)cc(OC)c1OC | > 200
COc1cc(NCc2c(-c3ccccc3)oc3cc(OCCc4nc(-c5ccccc5)oc4C)ccc23)cc(OC)c1OC | > 200
CO/N=C(\C(=O)N[C@@H]1C(=O)N2C(C(=O)O)=C(COC(C)=O)CS[C@H]12)c1csc(N)n1 [CEFOTAXIME] | > 200
CC(C)(O/N=C(\C(=O)N[C@@H]1C(=O)N2C(C(=O)[O-])=C(C[n+]3ccccc3)CS[C@H]12)c1csc(N)n1)C(=O)O [CEFTAZIDIME] | > 200
CC1=C(C(=O)O)N2C(=O)[C@@H](NC(=O)[C@H](N)C3=CCC=CC3)[C@H]2SC1 [CEPHRADINE] | 25 (≈ 71.5 µM)
CC1(C)S[C@@H]2[C@H](NC(=O)Cc3ccccc3)C(=O)N2[C@H]1C(=O)[O-].[Na+] [PENICILLIN G SODIUM] | 0.78

tested on: Staphylococcus aureus; test: Antibacterial activity against methicillin-resistant Staphylococcus aureus ATCC 700699 after 24 hrs by microtiter broth dilution method; format: functional; settings: ATCC 700699, 24 h
Method in brief: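 Compounds dissolved in DMSO and serially diluted in microtiter broth following NCCLS guidance. Plates were incubated at 37 °C for 24 h. MIC80 was read as the lowest concentration inhibiting visible growth of the organism, in µg/mL.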

Structure (SMILES) | MIC80 [µg/mL]
Cc1ccc(-c2oc3cc(OCCc4nc(-c5ccccc5)oc4C)ccc3c2C(=O)c2ccco2)o1 | > 200
Cc1ccc(-c2oc3cc(OCCc4nc(-c5ccccc5)oc4C)ccc3c2C(=O)c2ccc(C(F)(F)F)cc2)o1 | > 200
COc1cc(C(=O)c2c(-c3ccc(C)o3)oc3cc(OCCc4nc(-c5ccccc5)oc4C)ccc23)cc(OC)c1OC | > 200
CC(=O)c1c(-c2ccc(C)o2)oc2cc(O)ccc12 | 6.25 (≈ 24.4 µM)
COc1ccc(-c2oc3cc(OCCc4nc(-c5ccccc5)oc4C)ccc3c2C(=O)/C=C/c2cc(OC)c(OC)c(OC)c2)cc1 | > 200
COc1cc(/N=C/c2c(-c3ccccc3)oc3cc(OCCc4nc(-c5ccccc5)oc4C)ccc23)cc(OC)c1OC | > 200
COc1cc(NCc2c(-c3ccccc3)oc3cc(OCCc4nc(-c5ccccc5)oc4C)ccc23)cc(OC)c1OC | > 200
CO/N=C(\C(=O)N[C@@H]1C(=O)N2C(C(=O)O)=C(COC(C)=O)CS[C@H]12)c1csc(N)n1 [CEFOTAXIME] | 3.12 (≈ 6.85 µM)
CC(C)(O/N=C(\C(=O)N[C@@H]1C(=O)N2C(C(=O)[O-])=C(C[n+]3ccccc3)CS[C@H]12)c1csc(N)n1)C(=O)O [CEFTAZIDIME] | 12.5 (≈ 22.9 µM)
CC1=C(C(=O)O)N2C(=O)[C@@H](NC(=O)[C@H](N)C3=CCC=CC3)[C@H]2SC1 [CEPHRADINE] | > 200
CC1(C)S[C@@H]2[C@H](NC(=O)Cc3ccccc3)C(=O)N2[C@H]1C(=O)[O-].[Na+] [PENICILLIN G SODIUM] | 3.12

tested on: Staphylococcus aureus; test: Antibacterial activity against Staphylococcus aureus ATCC 29213 after 24 hrs by microtiter broth dilution method; format: functional; settings: ATCC 29213, 24 h; method in brief: as §1

Structure (SMILES) | MIC80 [µg/mL]
Cc1ccc(-c2oc3cc(OCCc4nc(-c5ccccc5)oc4C)ccc3c2C(=O)c2ccco2)o1 | > 200
Cc1ccc(-c2oc3cc(OCCc4nc(-c5ccccc5)oc4C)ccc3c2C(=O)c2ccc(C(F)(F)F)cc2)o1 | > 200
COc1cc(C(=O)c2c(-c3ccc(C)o3)oc3cc(OCCc4nc(-c5ccccc5)oc4C)ccc23)cc(OC)c1OC | 12.5 (≈ 21.1 µM)
CC(=O)c1c(-c2ccc(C)o2)oc2cc(O)ccc12 | 6.25 (≈ 24.4 µM)
COc1ccc(-c2oc3cc(OCCc4nc(-c5ccccc5)oc4C)ccc3c2C(=O)/C=C/c2cc(OC)c(OC)c(OC)c2)cc1 | > 200
COc1cc(/N=C/c2c(-c3ccccc3)oc3cc(OCCc4nc(-c5ccccc5)oc4C)ccc23)cc(OC)c1OC | 3.12 (≈ 5.3 µM)
COc1cc(NCc2c(-c3ccccc3)oc3cc(OCCc4nc(-c5ccccc5)oc4C)ccc23)cc(OC)c1OC | > 200
CO/N=C(\C(=O)N[C@@H]1C(=O)N2C(C(=O)O)=C(COC(C)=O)CS[C@H]12)c1csc(N)n1 [CEFOTAXIME] | 3.12 (≈ 6.85 µM)
CC(C)(O/N=C(\C(=O)N[C@@H]1C(=O)N2C(C(=O)[O-])=C(C[n+]3ccccc3)CS[C@H]12)c1csc(N)n1)C(=O)O [CEFTAZIDIME] | 0.78 (≈ 1.43 µM)
CC1=C(C(=O)O)N2C(=O)[C@@H](NC(=O)[C@H](N)C3=CCC=CC3)[C@H]2SC1 [CEPHRADINE] | > 200
CC1(C)S[C@@H]2[C@H](NC(=O)Cc3ccccc3)C(=O)N2[C@H]1C(=O)[O-].[Na+] [PENICILLIN G SODIUM] | 3.12

tested on: Bacillus subtilis; test: Antibacterial activity against Bacillus subtilis ATCC 33712 after 24 hrs by microtiter broth dilution method; format: functional; settings: ATCC 33712, 24 h; method in brief: as §1

Structure (SMILES) | MIC80 [µg/mL]
Cc1ccc(-c2oc3cc(OCCc4nc(-c5ccccc5)oc4C)ccc3c2C(=O)c2ccco2)o1 | > 200
Cc1ccc(-c2oc3cc(OCCc4nc(-c5ccccc5)oc4C)ccc3c2C(=O)c2ccc(C(F)(F)F)cc2)o1 | > 200
COc1cc(C(=O)c2c(-c3ccc(C)o3)oc3cc(OCCc4nc(-c5ccccc5)oc4C)ccc23)cc(OC)c1OC | > 200
CC(=O)c1c(-c2ccc(C)o2)oc2cc(O)ccc12 | 12.5 (≈ 48.8 µM)
COc1ccc(-c2oc3cc(OCCc4nc(-c5ccccc5)oc4C)ccc3c2C(=O)/C=C/c2cc(OC)c(OC)c(OC)c2)cc1 | > 200
COc1cc(/N=C/c2c(-c3ccccc3)oc3cc(OCCc4nc(-c5ccccc5)oc4C)ccc23)cc(OC)c1OC | > 200
COc1cc(NCc2c(-c3ccccc3)oc3cc(OCCc4nc(-c5ccccc5)oc4C)ccc23)cc(OC)c1OC | > 200
CO/N=C(\C(=O)N[C@@H]1C(=O)N2C(C(=O)O)=C(COC(C)=O)CS[C@H]12)c1csc(N)n1 [CEFOTAXIME] | 0.78 (≈ 1.71 µM)
CC(C)(O/N=C(\C(=O)N[C@@H]1C(=O)N2C(C(=O)[O-])=C(C[n+]3ccccc3)CS[C@H]12)c1csc(N)n1)C(=O)O [CEFTAZIDIME] | 6.25 (≈ 11.4 µM)
CC1=C(C(=O)O)N2C(=O)[C@@H](NC(=O)[C@H](N)C3=CCC=CC3)[C@H]2SC1 [CEPHRADINE] | 50 (≈ 143 µM)
CC1(C)S[C@@H]2[C@H](NC(=O)Cc3ccccc3)C(=O)N2[C@H]1C(=O)[O-].[Na+] [PENICILLIN G SODIUM] | < 0.39

tested on: Pseudomonas aeruginosa; test: Antibacterial activity against Pseudomonas aeruginosa ATCC 49189 after 24 hrs by microtiter broth dilution method; format: functional; settings: ATCC 49189, 24 h; method in brief: as §1

Structure (SMILES) | MIC80 [µg/mL]
Cc1ccc(-c2oc3cc(OCCc4nc(-c5ccccc5)oc4C)ccc3c2C(=O)c2ccco2)o1 | > 200
Cc1ccc(-c2oc3cc(OCCc4nc(-c5ccccc5)oc4C)ccc3c2C(=O)c2ccc(C(F)(F)F)cc2)o1 | > 200
COc1cc(C(=O)c2c(-c3ccc(C)o3)oc3cc(OCCc4nc(-c5ccccc5)oc4C)ccc23)cc(OC)c1OC | > 200
CC(=O)c1c(-c2ccc(C)o2)oc2cc(O)ccc12 | 12.5 (≈ 48.8 µM)
COc1ccc(-c2oc3cc(OCCc4nc(-c5ccccc5)oc4C)ccc3c2C(=O)/C=C/c2cc(OC)c(OC)c(OC)c2)cc1 | > 200
COc1cc(/N=C/c2c(-c3ccccc3)oc3cc(OCCc4nc(-c5ccccc5)oc4C)ccc23)cc(OC)c1OC | > 200
COc1cc(NCc2c(-c3ccccc3)oc3cc(OCCc4nc(-c5ccccc5)oc4C)ccc23)cc(OC)c1OC | > 200
CC(C)(O/N=C(\C(=O)N[C@@H]1C(=O)N2C(C(=O)[O-])=C(C[n+]3ccccc3)CS[C@H]12)c1csc(N)n1)C(=O)O [CEFTAZIDIME] | 12.5 (≈ 22.9 µM)
CC1=C(C(=O)O)N2C(=O)[C@@H](NC(=O)[C@H](N)C3=CCC=CC3)[C@H]2SC1 [CEPHRADINE] | > 200
